Results from ChEMBL document CHEMBL5034020, “Self-Masked Aldehyde Inhibitors: A Novel Strategy for Inhibiting Cysteine Proteases” (J Med Chem, 2021).
Calls of active or inactive are those of the source. No cut-off for these calls is given here. Residues, ends and D or L forms follow the SMILES beside them. *: point of attachment. Cbz = O=C(OCc1ccccc1)*

Experiments:
[1] = molecular target: Cruzipain (Trypanosoma cruzi) (UniProt P25779); assay: Binding affinity to Trypanosoma cruzi cruzain assessed as covalent bond formation between compound and Cys25 residue by 2D HSQC NMR spectroscopy analysis
Chain of Cruzipain (Trypanosoma cruzi) (P25779 123-467 limits assumed): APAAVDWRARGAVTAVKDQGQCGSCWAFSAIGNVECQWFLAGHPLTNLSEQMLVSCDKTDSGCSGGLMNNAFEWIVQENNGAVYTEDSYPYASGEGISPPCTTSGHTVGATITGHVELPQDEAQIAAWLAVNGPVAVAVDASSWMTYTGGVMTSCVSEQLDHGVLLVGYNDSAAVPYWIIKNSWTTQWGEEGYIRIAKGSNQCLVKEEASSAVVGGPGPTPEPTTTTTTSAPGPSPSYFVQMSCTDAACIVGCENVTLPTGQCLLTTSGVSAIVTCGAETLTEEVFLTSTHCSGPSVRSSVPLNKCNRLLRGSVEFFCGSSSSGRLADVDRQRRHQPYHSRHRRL
Outline: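 ¹³C-labelled lactol diluted from a 10 mM DMSO-d6 stock into NMR buffer. Control at 0.6 mM; sample at 0.4 mM with 0.44 mM freshly SEC-purified cruzain. ¹H-¹³C HSQC recorded at 800 MHz and 25 °C, with a spectrum acquired after 1 h with enzyme.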

[2] = test system: Trypanosoma brucei brucei; assay: Antitrypanosomal activity against bloodstream form of Trypanosoma brucei brucei measured after 3 to 4 days by Z2 coulter counter based analysis; assay type: functional, organism-based
Outline: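 Bloodstream-form T. b. brucei SM427 grown at 37 °C in HM1–9 with 10% FBS and penicillin–streptomycin, seeded at ~1×10⁶ cells. Inhibitor at 0.5–20 μM final (DMSO <1%). Cultures diluted daily to stay in log phase, with inhibitor re-added each time. Cells counted with a Coulter counter.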

[3] = molecular target: Cruzipain (Trypanosoma cruzi) (UniProt P25779); assay: Reversible inhibition of Trypanosoma cruzi cruzain using Cbz-Phe-Arg-AMC as substrate assessed as enzyme recovery preincubated for 2 hrs followed by 100-fold dilution in presence of substrate by rapid dilution assay
[4] = molecular target: Cruzipain (Trypanosoma cruzi, UniProt P25779); assay: Time dependent inhibition of Trypanosoma cruzi cruzain using Cbz-Phe-Arg-AMC as substrate assessed as inhibition constant for EI complex measured for 0.5 to 1 hr by fluorescence based analysis
Chain of Cruzipain (P25779 whole entry): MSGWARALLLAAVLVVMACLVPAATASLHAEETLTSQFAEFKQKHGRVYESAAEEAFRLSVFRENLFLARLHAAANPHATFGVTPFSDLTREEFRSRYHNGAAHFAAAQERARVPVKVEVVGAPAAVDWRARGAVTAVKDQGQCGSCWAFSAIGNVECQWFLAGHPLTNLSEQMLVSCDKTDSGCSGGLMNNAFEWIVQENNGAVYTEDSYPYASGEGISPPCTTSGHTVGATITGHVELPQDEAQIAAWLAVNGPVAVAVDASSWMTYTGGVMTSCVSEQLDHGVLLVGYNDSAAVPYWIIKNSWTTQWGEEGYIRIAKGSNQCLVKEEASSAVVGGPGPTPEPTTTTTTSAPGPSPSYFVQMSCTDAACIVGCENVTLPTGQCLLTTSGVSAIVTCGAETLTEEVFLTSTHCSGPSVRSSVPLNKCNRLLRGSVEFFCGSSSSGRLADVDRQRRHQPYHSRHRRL

[5] = Chemical stability of the compound in NMR buffer in absence of DTT assessed as phenylhydrazone formation at 0.2 mM incubated for 2 hrs in presence of 1 M phenyl hydrazine by UV absorbance based analysis; assay type: physicochemical; conditions: 200 µM
Outline: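 0.2 mM compound treated with 1 mM phenylhydrazine final (added from a 1 M stock) in NMR buffer lacking DTT, with a DMSO control. Phenylhydrazone formation followed continuously by UV absorbance at 282 nm for 2 h.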

[6] = test system: Trypanosoma cruzi; assay: Antitrypanosomal activity against Trypanosoma cruzi infected in mouse C2C12 cells incubated for 2 days by DAPI staining based microscopic analysis; assay type: functional, organism-based; conditions: C2C12, 48 h
Outline: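 Inhibitor added as 3-fold serial dilutions, top 40 μM (typically 0.02–40 μM), 2 days at 37 °C. Fixed with 2% PFA in PBS, stained with 5 μg/mL DAPI for >30 min in the dark, then imaged to count parasites and host cells.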

[7] = test system: C2C12; assay: Cytotoxicity against mouse C2C12 cells assessed as reduction in cell viability at up to 40 uM; assay type: cell-based
[8] = molecular target: Cruzipain (Trypanosoma cruzi) (UniProt P25779); assay: Time dependent inhibition of Trypanosoma cruzi cruzain using Cbz-Phe-Arg-AMC as substrate measured after >= 20 mins; conditions: time min >=20, TDE = time-dependent effect
Outline: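 Started by adding cruzain to 0.2 nM. Fluorescence (ex 360 / em 460 nm) followed for 20–60 min.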

[9] = molecular target: Cruzipain (Trypanosoma cruzi) (UniProt P25779); assay: Binding affinity to Trypanosoma cruzi cruzain assessed as formation of enzyme-inhibitor adducts by measuring mass changes by mass spectrometric analysis
[10] = Stability of the compound in buffer at pH 7.5 assessed as conversion to N-((2S)-1-((3S)-2-hydroxychroman-3-ylamino)-1-oxo-3-phenylpropan-2-yl)-4-methylpiperazine-1-carboxamide by measuring half life by LC-MS analysis; assay type: physicochemical
[11] = molecular target: T1, Liver carboxylesterase (Sus scrofa, UniProt Q29550); assay: Stability of the compound in buffer at pH 7.5 assessed as porcine esterase-mediated compound degradation measured over 3 hrs by LC-MS analysis; assay type: ADME; conditions: pig, read-out: Drug degradation
T1 sequence (Q29550 whole entry): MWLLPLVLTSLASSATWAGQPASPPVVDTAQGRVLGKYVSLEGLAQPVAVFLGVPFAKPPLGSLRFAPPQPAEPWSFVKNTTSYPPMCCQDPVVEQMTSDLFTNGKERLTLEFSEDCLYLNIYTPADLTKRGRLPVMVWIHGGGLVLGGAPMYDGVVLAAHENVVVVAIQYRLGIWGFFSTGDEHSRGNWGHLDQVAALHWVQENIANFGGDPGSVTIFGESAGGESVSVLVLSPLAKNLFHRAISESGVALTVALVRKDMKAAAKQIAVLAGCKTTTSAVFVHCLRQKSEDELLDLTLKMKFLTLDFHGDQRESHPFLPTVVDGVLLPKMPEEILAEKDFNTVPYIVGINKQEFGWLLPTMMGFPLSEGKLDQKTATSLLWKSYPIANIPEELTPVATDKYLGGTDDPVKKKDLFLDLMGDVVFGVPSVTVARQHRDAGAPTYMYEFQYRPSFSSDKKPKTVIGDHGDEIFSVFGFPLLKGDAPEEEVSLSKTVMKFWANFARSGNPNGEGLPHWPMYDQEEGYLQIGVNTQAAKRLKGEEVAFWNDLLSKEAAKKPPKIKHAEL
Outline: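 Prodrugs at 2 mM in cruzain assay buffer (pH 7.5, 10% DMSO) with porcine liver esterase at 40 U/mL, shaken at 37 °C. Controls without esterase and buffer only. Aliquots taken at 0–300 min and quenched with MeCN, then the supernatant analysed by HPLC–MS with detection at 270 nm.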

[12] = molecular target: Cruzipain (Trypanosoma cruzi) (UniProt P25779); assay: Reversible inhibition of Trypanosoma cruzi cruzain using Cbz-Phe-Arg-AMC as substrate assessed as enzyme recovery at 10 fold >apparent Ki preincubated for 2 hrs followed by 100-fold dilution in presence of substrate by rapid dilution assay relative to control; design: scale not given: the % may be the effect or the level left
[13] = molecular target: Cruzipain (Trypanosoma cruzi) (UniProt P25779); assay: Reversible inhibition of Trypanosoma cruzi cruzain using Cbz-Phe-Arg-AMC as substrate at 0.1 times apparent Ki preincubated for 2 hrs followed by 100-fold dilution in presence of substrate by rapid dilution assay relative to control
[14] = molecular target: Cytochrome P450 2D6 (Homo sapiens, UniProt P10635); assay: Metabolic stability of the compound assessed as CYP2D6 (unknown origin)-mediated conversion to N-((2S)-1-((3S)-2-hydroxychroman-3-ylamino)-1-oxo-3-phenylpropan-2-yl)-4-methylpiperazine-1-carboxamide measured up to 4 hrs in presence of NADPH-regenerating system; assay type: ADME
Chain of Cytochrome P450 2D6 (P10635 whole entry): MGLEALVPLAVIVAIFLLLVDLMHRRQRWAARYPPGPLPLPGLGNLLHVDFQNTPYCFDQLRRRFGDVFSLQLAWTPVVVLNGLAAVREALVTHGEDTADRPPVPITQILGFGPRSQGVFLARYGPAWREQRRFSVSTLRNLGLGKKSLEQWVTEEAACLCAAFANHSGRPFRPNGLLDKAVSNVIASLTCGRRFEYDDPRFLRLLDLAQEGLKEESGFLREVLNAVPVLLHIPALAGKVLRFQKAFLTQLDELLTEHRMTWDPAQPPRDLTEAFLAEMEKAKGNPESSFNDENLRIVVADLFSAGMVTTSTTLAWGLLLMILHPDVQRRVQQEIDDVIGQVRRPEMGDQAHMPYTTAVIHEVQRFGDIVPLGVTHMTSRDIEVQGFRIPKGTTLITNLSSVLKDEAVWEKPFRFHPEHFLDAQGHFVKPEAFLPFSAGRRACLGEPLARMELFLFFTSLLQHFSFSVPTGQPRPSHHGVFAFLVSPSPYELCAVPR

[15] = molecular target: Cytochrome P450 3A4 (Homo sapiens, UniProt P08684); assay: Metabolic stability of the compound assessed as CYP3A4 (unknown origin)-mediated conversion to N-((2S)-1-((3S)-2-hydroxychroman-3-ylamino)-1-oxo-3-phenylpropan-2-yl)-4-methylpiperazine-1-carboxamide measured up to 4 hrs in presence of NADPH-regenerating system; assay type: ADME
Chain of Cytochrome P450 3A4 (P08684 whole entry): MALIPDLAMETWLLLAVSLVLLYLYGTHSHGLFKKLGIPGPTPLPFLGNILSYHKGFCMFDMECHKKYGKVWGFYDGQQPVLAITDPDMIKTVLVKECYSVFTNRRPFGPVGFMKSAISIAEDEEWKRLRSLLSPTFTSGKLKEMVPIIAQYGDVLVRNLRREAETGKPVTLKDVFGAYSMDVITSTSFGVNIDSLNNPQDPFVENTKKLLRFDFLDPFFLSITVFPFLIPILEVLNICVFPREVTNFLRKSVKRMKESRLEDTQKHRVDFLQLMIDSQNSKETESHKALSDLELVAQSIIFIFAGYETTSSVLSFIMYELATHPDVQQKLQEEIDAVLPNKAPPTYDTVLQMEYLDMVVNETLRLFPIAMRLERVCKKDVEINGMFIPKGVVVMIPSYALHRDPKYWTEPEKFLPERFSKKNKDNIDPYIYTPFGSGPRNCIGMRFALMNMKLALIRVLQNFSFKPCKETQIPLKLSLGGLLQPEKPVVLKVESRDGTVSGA

[16] = molecular target: Cytochrome P450 2C9 (Homo sapiens, UniProt P11712); assay: Metabolic stability of the compound assessed as CYP2C9 (unknown origin)-mediated conversion to N-((2S)-1-((3S)-2-hydroxychroman-3-ylamino)-1-oxo-3-phenylpropan-2-yl)-4-methylpiperazine-1-carboxamide measured up to 4 hrs in presence of NADPH-regenerating system; assay type: ADME
Chain of Cytochrome P450 2C9 (P11712 whole entry): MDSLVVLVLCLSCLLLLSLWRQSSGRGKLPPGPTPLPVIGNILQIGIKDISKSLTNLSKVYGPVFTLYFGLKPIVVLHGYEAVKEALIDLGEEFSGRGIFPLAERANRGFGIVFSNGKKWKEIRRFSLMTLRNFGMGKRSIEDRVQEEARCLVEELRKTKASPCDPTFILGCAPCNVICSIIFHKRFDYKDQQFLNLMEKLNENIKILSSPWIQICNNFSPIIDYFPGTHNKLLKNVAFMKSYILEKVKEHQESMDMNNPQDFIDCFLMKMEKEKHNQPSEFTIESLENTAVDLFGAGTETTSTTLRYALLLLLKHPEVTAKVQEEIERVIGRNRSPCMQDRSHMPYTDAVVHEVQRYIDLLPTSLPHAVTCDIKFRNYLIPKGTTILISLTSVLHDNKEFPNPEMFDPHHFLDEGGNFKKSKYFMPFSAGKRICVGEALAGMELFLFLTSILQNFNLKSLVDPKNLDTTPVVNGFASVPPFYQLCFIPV

[17] = Inhibition of SARS-CoV-2 3CLpro using ACC-SAVLQSGFRK(DNP)-NH2 as substrate assessed as inhibition constant measured for 0.5 to 1 hr by fluorescence based analysis; design: species or system Severe acute respiratory syndrome coronavirus 2
[18] = molecular target: Procathepsin L (Homo sapiens, UniProt P07711); assay: Inhibition of human Cathepsin L
Chain of Procathepsin L (P07711 whole entry): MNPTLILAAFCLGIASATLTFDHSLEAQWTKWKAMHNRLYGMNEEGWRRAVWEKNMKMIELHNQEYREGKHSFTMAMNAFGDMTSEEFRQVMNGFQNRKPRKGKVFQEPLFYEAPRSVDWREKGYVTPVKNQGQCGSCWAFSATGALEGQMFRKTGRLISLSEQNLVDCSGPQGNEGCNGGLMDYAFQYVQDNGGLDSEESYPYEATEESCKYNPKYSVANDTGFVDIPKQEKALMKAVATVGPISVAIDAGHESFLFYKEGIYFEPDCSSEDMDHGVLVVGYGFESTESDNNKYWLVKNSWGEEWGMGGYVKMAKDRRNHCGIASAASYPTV

[19] = test system: SARS-CoV-2; assay: Antiviral activity against SARS-CoV-2 infected in human A549 cells transfected with ACE2 assessed as virus-induced cytopathic effect incubated for 4 days by microscopic analysis; assay type: functional, organism-based; conditions: Severe acute respiratory syndrome coronavirus 2, A549, 96 h
[20] = molecular target: Cruzipain (Trypanosoma cruzi) (UniProt P25779); assay: Time dependent inhibition of Trypanosoma cruzi cruzain using Cbz-Phe-Arg-AMC as substrate assessed as association rate constant for EI complex measured over 30 mins
[21] = Selectivity index, ratio of EC50 for antitrypanosomal activity against bloodstream form of Trypanosoma brucei brucei measured after 3 to 4 days by Z2 coulter counter based analysis to Ki for time dependent inhibition of Trypanosoma cruzi cruzain using Cbz-Phe-Arg-AMC as substrate assessed as inhibition constant for EI complex measured for 0.5 to 1 hr by fluorescence based analysis; assay type: toxicity

Compound	EC50 [2] [µM]	Ki [4] [µM]	EC50 [6] [µM]	Activity [7]	Activity [12] [%]	inhibition [13] [%]	other results
CN1CCN(C(=O)N[C@@H](Cc2ccccc2)C(=O)N[C@H]2Cc3ccccc3OC2O)CC1 (stereo partly specified)	0.6	0.047	> 20	Non-Toxic	–	–	Activity [1]: Active; Activity [3]: inactive; Stability [5]: Stable; inhibition [8]: Tde; Activity [9]: Active
CN1CCN(C(=O)N[C@@H](Cc2ccccc2)C(=O)N[C@H](C=O)CCc2ccccc2)CC1	–	–	–	–	–	–	Activity [3]: inactive; Stability [5]: Unstable; inhibition [8]: Tde
CC(=O)OC1Oc2ccccc2C[C@@H]1NC(=O)[C@H](Cc1ccccc1)NC(=O)N1CCN(C)CC1 (stereo partly specified)	3.7	1	13	Non-Toxic	–	–	t1/2 [10]: 48 min; metabolised at 3 h [11]: 10%
O=C(CN[C@@H](Cc1ccccc1)C(=O)N[C@H](CO)Cc1ccccc1O)OCc1ccccc1	–	> 10	–	–	–	–	–
O=C(N[C@@H](Cc1ccccc1)C(=O)N[C@H]1Cc2cc(Cl)ccc2OC1O)OCc1ccccc1 (stereo partly specified)	5.8	0.074	–	Non-Toxic	91	9	–
O=C(Cn1ccnc1[N+](=O)[O-])NCc1ccccc1 [BENZNIDAZOLE]	–	–	4	–	–	–	–
CN1CCN(C(=O)N[C@@H](Cc2ccccc2)C(=O)N[C@H](/C=C/S(=O)(=O)c2ccccc2)CCc2ccccc2)CC1 [K-777]	–	–	0.04	Toxic	–	–	–
COC(=O)c1ccc2c(c1)C[C@H](NC(=O)[C@H](Cc1ccccc1)NC(=O)OCc1ccccc1)C(O)O2 (stereo partly specified)	4	0.018	3.5	Non-Toxic	91	9	–
CCOC1Oc2ccccc2C[C@@H]1NC(=O)[C@H](Cc1ccccc1)NC(=O)N1CCN(C)CC1 (stereo partly specified)	12	> 5	–	Non-Toxic	–	–	Stability [14]: Stable; Stability [15]: Stable; Stability [16]: Stable
COc1ccccc1C[C@@H](C=O)NC(=O)[C@H](Cc1ccccc1)NCC(=O)OCc1ccccc1	–	0.022	–	–	–	–	–
O=C(N[C@@H](Cc1ccccc1)C(=O)N[C@H]1Cc2ccccc2OC1O)OCc1ccccc1 (stereo partly specified)	6.8	0.049	2.9	Non-Toxic	91	9	Activity [9]: Active
CCC(=O)OC1Oc2ccccc2C[C@@H]1NC(=O)[C@H](Cc1ccccc1)NC(=O)N1CCN(C)CC1 (stereo partly specified)	3.1	> 5	–	Non-Toxic	–	–	t1/2 [10]: 24 min
Cc1ccc2c(c1)C[C@H](NC(=O)[C@H](Cc1ccccc1)NC(=O)OCc1ccccc1)C(O)O2 (stereo partly specified)	0.5	–	5.7	Non-Toxic	91	9	Activity [9]: Active
CN1CCN(C(=O)N[C@@H](Cc2ccccc2)C(=O)N[C@@H]2Cc3ccccc3C[C@H]2O)CC1 (mixture of isomers)	–	> 100	–	–	–	–	–
CC(C)OC1Oc2ccccc2C[C@@H]1NC(=O)[C@H](Cc1ccccc1)NC(=O)N1CCN(C)CC1 (stereo partly specified)	14	> 5	–	Non-Toxic	–	–	Stability [14]: Stable; Stability [15]: Stable; Stability [16]: Stable
COc1ccc2c(c1)C[C@H](NC(=O)[C@H](Cc1ccccc1)NC(=O)OCc1ccccc1)C(O)O2 (stereo partly specified)	2.6	0.35	–	Non-Toxic	91	9	–
CC(C)[C@H](NC(=O)OCc1ccccc1)C(=O)N[C@@H](CC1CCCCC1)C(=O)N[C@H](C=O)Cc1ccc[nH]c1=O	–	–	–	–	–	–	Ki [17]: 0.009 µM; Ki [18]: 0.053 µM; EC50 [19]: 5 µM
O=C(N[C@@H](Cc1ccccc1)C(=O)N[C@H]1Cc2cc(F)ccc2OC1O)OCc1ccccc1 (stereo partly specified)	2.7	0.048	3.5	Non-Toxic	91	9	Activity [9]: Active
O=C[C@H](Cc1ccccc1)NC(=O)[C@H](Cc1ccccc1)NC(=O)OCc1ccccc1 (Cbz-Phe-Phe-aldehyde)	3.3	0.00044	0.5	Toxic	–	–	Activity [3]: inactive; Ka [20]: 7.6 10^-4/s; Ratio [21]: 7500
CC(C)C(=O)OC1Oc2ccccc2C[C@@H]1NC(=O)[C@H](Cc1ccccc1)NC(=O)N1CCN(C)CC1 (stereo partly specified)	4	> 5	10	Non-Toxic	–	–	t1/2 [10]: 16 min
